# Assay results reported in ChEMBL document CHEMBL1137710, “Synthesis and in vitro antitumor activity of new quinoxaline derivatives” (2009).
# Experiments:
# Format in all cases: functional
# [1] = system: K562; assay: Growth inhibition of human K562 cells after 48 hrs by sulforhodamine B assay; details: K562, 48 h; for TGI: read-out: pTGI (converted)
# In short: (§1)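 NCI 60-human-tumor-cell-line panel, with compounds tested over a 5-log dose range. Values are taken from dose-response curves as log10 molar concentrations: GI50 is 50% net growth inhibition, TGI is total growth inhibition, and LC50 is 50% net cell death.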
# [2] = system: A498; assay: Growth inhibition of human A498 cells after 48 hrs by sulforhodamine B assay; details: A498, 48 h; for CC50: read-out: pLC50 (the source's name) (converted); for TGI: read-out: pTGI (converted); in short: as §1
# [3] = system: UACC-257; assay: Growth inhibition of human UACC257 cells after 48 hrs by sulforhodamine B assay; details: UACC-257, 48 h; for CC50: read-out: pLC50 (the source's name) (converted); for TGI: read-out: pTGI (converted)
# In short: (§2)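 Run in the NCI 60-human-tumour-cell-line panel, tested over a 5-log dose range. Dose–response curves gave three values per cell line, each as a log10 molar concentration: GI50 (50% inhibition of net cell growth), TGI (total inhibition of net growth) and LC50 (50% net cell death). The mean graph midpoint is the arithmetic mean over all lines, with insensitive lines entered at the highest concentration tested.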
# [4] = system: SK-MEL-5; assay: Growth inhibition of human SK-MEL-5 cells after 48 hrs by sulforhodamine B assay; details: SK-MEL-5, 48 h; for CC50: read-out: pLC50 (the source's name) (converted); for TGI: read-out: pTGI (converted); in short: as §1
# [5] = system: HL-60(TB); assay: Growth inhibition of human HL-60(TB) cells after 48 hrs by sulforhodamine B assay; details: HL-60, 48 h; for TGI: read-out: pTGI (converted)
# In short: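 Tested only on compounds active in a three-line prescreen, in the NCI 60-human-tumour-cell-line panel over a 5-log dose range. Values come from dose–response curves as log10 molar GI50, the concentration inhibiting 50% net cell growth. Log10 TGI (total growth inhibition) and log10 LC50 (50% net cell death) were derived too. Mean graph midpoints include insensitive lines at the highest concentration tested.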
# [6] = system: Malme-3M; assay: Growth inhibition of human MALME-3M cells after 48 hrs by sulforhodamine B assay; in short: as §1
# [7] = system: HOP-62; assay: Growth inhibition of human HOP62 cells after 48 hrs by sulforhodamine B assay; details: HOP-62, 48 h; for TGI: read-out: pTGI (converted); in short: as §1
# [8] = system: CCRF-CEM; assay: Growth inhibition of human CCRF-CEM cells after 48 hrs by sulforhodamine B assay; in short: as §1
# [9] = system: OVCAR-3; assay: Growth inhibition of human OVCAR-3 cells after 48 hrs by sulforhodamine B assay; details: OVCAR-3, 48 h; for CC50: read-out: pLC50 (the source's name) (converted); for TGI: read-out: pTGI (converted); in short: as §1
# [10] = system: NCI-H460; assay: Anticancer activity against human NCI-H460 cells assessed as cell growth at 100 uM after 48 hrs by sulforhodamine B assay; details: NCI-H460, 48 h, read-out: Activity
# [11] = system: MCF7; assay: Growth inhibition of human MCF7 cells after 48 hrs by sulforhodamine B assay; details: MCF7, 48 h; for CC50: read-out: pLC50 (the source's name) (converted); for TGI: read-out: pTGI (converted); in short: as §1
# [12] = system: UO-31; assay: Growth inhibition of human UO31 cells after 48 hrs by sulforhodamine B assay; details: UO-31, 48 h; for CC50: read-out: pLC50 (the source's name) (converted); for TGI: read-out: pTGI (converted); in short: as §2
# [13] = system: T47D; assay: Growth inhibition of human T47D cells after 48 hrs by sulforhodamine B assay; in short: as §2
# [14] = system: NCI-H522; assay: Growth inhibition of human NCI-H522 cells after 48 hrs by sulforhodamine B assay; details: NCI-H522, 48 h; for TGI: read-out: pTGI (converted); in short: as §1
# [15] = system: SF-268; assay: Growth inhibition of human SF268 cells after 48 hrs by sulforhodamine B assay; details: SF-268, 48 h; for TGI: read-out: pTGI (converted); in short: as §1
# [16] = system: SK-MEL-2; assay: Growth inhibition of human SK-MEL-2 cells after 48 hrs by sulforhodamine B assay; details: SK-MEL-2, 48 h; for CC50: read-out: pLC50 (the source's name) (converted); for TGI: read-out: pTGI (converted); in short: as §1
# [17] = system: HCT-15; assay: Growth inhibition of human HCT15 cells after 48 hrs by sulforhodamine B assay; details: HCT-15, 48 h; for TGI: read-out: pTGI (converted); in short: as §1
# [18] = system: ACHN; assay: Growth inhibition of human ACHN cells after 48 hrs by sulforhodamine B assay; details: for CC50: read-out: pLC50 (the source's name) (converted); for TGI: read-out: pTGI (converted)
# [19] = system: SK-MEL-28; assay: Growth inhibition of human SK-MEL-28 cells after 48 hrs by sulforhodamine B assay; details: SK-MEL-28, 48 h; for CC50: read-out: pLC50 (the source's name) (converted); for TGI: read-out: pTGI (converted); in short: as §1
# [20] = system: UACC-62; assay: Growth inhibition of human UACC62 cells after 48 hrs by sulforhodamine B assay; details: UACC-62, 48 h; for CC50: read-out: pLC50 (the source's name) (converted); for TGI: read-out: pTGI (converted); in short: as §2
# [21] = system: MOLT-4; assay: Growth inhibition of human MOLT4 cells after 48 hrs by sulforhodamine B assay; details: MOLT-4, 48 h; for TGI: read-out: pTGI (converted); in short: as §1
# [22] = system: NCI-H322M; assay: Growth inhibition of human NCI-H322M cells after 48 hrs by sulforhodamine B assay; details: for TGI: read-out: pTGI (converted); in short: as §1
# [23] = system: SN12C; assay: Growth inhibition of human SN12C cells after 48 hrs by sulforhodamine B assay; details: for CC50: read-out: pLC50 (the source's name) (converted); for TGI: read-out: pTGI (converted); in short: as §2
# [24] = system: NCI-H226; assay: Growth inhibition of human NCI-H226 cells after 48 hrs by sulforhodamine B assay; details: NCI-H226, 48 h; for TGI: read-out: pTGI (converted); in short: as §1
# [25] = system: IGROV-1; assay: Growth inhibition of human IGROV1 cells after 48 hrs by sulforhodamine B assay; details: IGROV-1, 48 h; for CC50: read-out: pLC50 (the source's name) (converted); for TGI: read-out: pTGI (converted); in short: as §1
# [26] = system: OVCAR-4; assay: Growth inhibition of human OVCAR4 cells after 48 hrs by sulforhodamine B assay; details: OVCAR-4, 48 h; in short: as §1
# [27] = system: SF-539; assay: Growth inhibition of human SF539 cells after 48 hrs by sulforhodamine B assay; details: SF-539, 48 h; for TGI: read-out: pTGI (converted); in short: as §1
# [28] = system: HOP-92; assay: Growth inhibition of human HOP92 cells after 48 hrs by sulforhodamine B assay; details: HOP-92, 48 h; in short: as §1
# [29] = system: HT-29; assay: Growth inhibition of human HT-29 cells after 48 hrs by sulforhodamine B assay; details: HT-29, 48 h; in short: as §1
# [30] = read-out: pLC50 (the source's name) (converted)
smiles,measurement,setting,value
Nc1cc(N)c2nc(-c3ccccc3)c(Oc3ccc(Cl)c(Cl)c3)nc2c1,GI50,[1],3.55 µM
same,LC50,[1],> 100 µM
same,TGI,[1],> 100 µM
same,GI50,[2],91.2 µM
same,CC50,[2],> 100 µM
same,TGI,[2],> 100 µM
same,GI50,[3],28.2 µM
same,CC50,[3],> 100 µM
same,TGI,[3],87.1 µM
same,GI50,[4],9.77 µM
same,CC50,[4],83.2 µM
same,TGI,[4],28.8 µM
same,GI50,[5],5.13 µM
same,LC50,[5],> 100 µM
same,TGI,[5],> 100 µM
same,GI50,[6],15.8 µM
same,CC50,[6]; [30],89.1 µM
same,TGI,[6]; read-out: pTGI (converted),37.2 µM
same,GI50,[7],17 µM
same,LC50,[7],85.1 µM
same,TGI,[7],38 µM
same,GI50,[8],2.95 µM
same,LC50,[8],> 100 µM
same,TGI,[8]; read-out: pTGI (converted),> 100 µM
same,GI50,[9],10.7 µM
same,CC50,[9],66.1 µM
same,TGI,[9],26.9 µM
same,growth at 100 µM,[10],0%
same,GI50,[11],14.1 µM
same,CC50,[11],> 100 µM
same,TGI,[11],70.8 µM
same,GI50,[12],4.07 µM
same,CC50,[12],> 100 µM
same,TGI,[12],> 100 µM
same,GI50,[13],24.5 µM
same,CC50,[13]; [30],> 100 µM
same,TGI,[13]; read-out: pTGI (converted),79.4 µM
same,GI50,[14],8.32 µM
same,LC50,[14],> 100 µM
same,TGI,[14],33.9 µM
same,GI50,[15],17 µM
same,LC50,[15],> 100 µM
same,TGI,[15],52.5 µM
same,GI50,[16],5.62 µM
same,CC50,[16],89.1 µM
same,TGI,[16],23.4 µM
same,GI50,[17],20 µM
same,LC50,[17],> 100 µM
same,TGI,[17],> 100 µM
same,GI50,[18],9.33 µM
same,CC50,[18],> 100 µM
same,TGI,[18],47.9 µM
same,GI50,[19],21.4 µM
same,CC50,[19],> 100 µM
same,TGI,[19],64.6 µM
same,GI50,[20],16.2 µM
same,CC50,[20],> 100 µM
same,TGI,[20],47.9 µM
same,GI50,[21],6.31 µM
same,LC50,[21],> 100 µM
same,TGI,[21],> 100 µM
same,GI50,[22],21.4 µM
same,LC50,[22],> 100 µM
same,TGI,[22],58.9 µM
same,GI50,[23],11.5 µM
same,CC50,[23],> 100 µM
same,TGI,[23],> 100 µM
same,GI50,[24],15.1 µM
same,LC50,[24],> 100 µM
same,TGI,[24],49 µM
same,GI50,[25],11.5 µM
same,CC50,[25],91.2 µM
same,TGI,[25],32.4 µM
same,GI50,[26],33.1 µM
same,CC50,[26]; [30],> 100 µM
same,TGI,[26]; read-out: pTGI (converted),> 100 µM
same,GI50,[27],13.5 µM
same,LC50,[27],64.6 µM
same,TGI,[27],29.5 µM
COc1cc(CNc2nc3cc(N)cc(N)c3nc2-c2ccccc2)cc(OC)c1OC,GI50,[1],1.78 µM
same,LC50,[1],> 50.1 µM
same,TGI,[1],> 50.1 µM
same,GI50,[2],6.31 µM
same,CC50,[2],33.9 µM
same,TGI,[2],14.8 µM
same,GI50,[3],3.47 µM
same,CC50,[3],27.5 µM
same,TGI,[3],10.7 µM
same,GI50,[28],1.2 µM
same,LC50 (50% net cell death),[28],> 50.1 µM
same,TGI,[28]; read-out: pTGI (converted),3.09 µM
same,GI50,[4],0.724 µM
same,CC50,[4],29.5 µM
same,TGI,[4],7.76 µM
same,GI50,[5],1.26 µM
same,LC50,[5],> 50.1 µM
same,TGI,[5],> 50.1 µM
same,GI50,[7],17 µM
same,LC50,[7],> 50.1 µM
same,TGI,[7],> 50.1 µM
same,GI50,[9],1.15 µM
same,CC50,[9],18.2 µM
same,TGI,[9],3.39 µM
same,growth at 100 µM,[10],7%
same,GI50,[11],1.55 µM
same,CC50,[11],> 50.1 µM
same,TGI,[11],> 50.1 µM
same,GI50,[12],11.2 µM
same,CC50,[12],> 50.1 µM
same,TGI,[12],> 50.1 µM
same,GI50,[14],> 50.1 µM
same,LC50,[14],> 50.1 µM
same,TGI,[14],> 50.1 µM
same,GI50,[15],2.95 µM
same,LC50,[15],49 µM
same,TGI,[15],14.1 µM
same,GI50,[16],16.2 µM
same,CC50,[16],> 50.1 µM
same,TGI,[16],> 50.1 µM
same,GI50,[17],3.24 µM
same,LC50,[17],> 50.1 µM
same,TGI,[17],13.8 µM
same,GI50,[29],8.71 µM
same,LC50,[29],43.7 µM
same,TGI,[29]; read-out: pTGI (converted),19.5 µM
same,GI50,[18],5.37 µM
same,CC50,[18],23.4 µM
same,TGI,[18],11.2 µM
same,GI50,[19],8.51 µM
same,CC50,[19],36.3 µM
same,TGI,[19],17.8 µM
same,GI50,[20],8.13 µM
same,CC50,[20],29.5 µM
same,TGI,[20],15.5 µM
same,GI50,[21],12.3 µM
same,LC50,[21],> 50.1 µM
same,TGI,[21],> 50.1 µM
same,GI50,[22],3.02 µM
same,LC50,[22],> 50.1 µM
same,TGI,[22],15.8 µM
same,GI50,[23],8.71 µM
same,CC50,[23],32.4 µM
same,TGI,[23],16.6 µM
same,GI50,[24],10 µM
same,LC50,[24],> 50.1 µM
same,TGI,[24],22.4 µM
same,GI50,[25],9.12 µM
same,CC50,[25],> 50.1 µM
same,TGI,[25],> 50.1 µM
same,GI50,[27],1.35 µM
same,LC50,[27],26.9 µM
same,TGI,[27],7.94 µM
